Among the data in ChEMBL document CHEMBL1134640, “A novel series of highly potent benzimidazole-based microsomal triglyceride transfer protein inhibitors” (J Med Chem, 2001) are IC50, TC lowering and ED50 values, retold here.

Test [1] concerns the target T1, Microsomal triglyceride transfer protein large subunit (Homo sapiens, UniProt P55157).
T1 sequence (P55157 whole entry): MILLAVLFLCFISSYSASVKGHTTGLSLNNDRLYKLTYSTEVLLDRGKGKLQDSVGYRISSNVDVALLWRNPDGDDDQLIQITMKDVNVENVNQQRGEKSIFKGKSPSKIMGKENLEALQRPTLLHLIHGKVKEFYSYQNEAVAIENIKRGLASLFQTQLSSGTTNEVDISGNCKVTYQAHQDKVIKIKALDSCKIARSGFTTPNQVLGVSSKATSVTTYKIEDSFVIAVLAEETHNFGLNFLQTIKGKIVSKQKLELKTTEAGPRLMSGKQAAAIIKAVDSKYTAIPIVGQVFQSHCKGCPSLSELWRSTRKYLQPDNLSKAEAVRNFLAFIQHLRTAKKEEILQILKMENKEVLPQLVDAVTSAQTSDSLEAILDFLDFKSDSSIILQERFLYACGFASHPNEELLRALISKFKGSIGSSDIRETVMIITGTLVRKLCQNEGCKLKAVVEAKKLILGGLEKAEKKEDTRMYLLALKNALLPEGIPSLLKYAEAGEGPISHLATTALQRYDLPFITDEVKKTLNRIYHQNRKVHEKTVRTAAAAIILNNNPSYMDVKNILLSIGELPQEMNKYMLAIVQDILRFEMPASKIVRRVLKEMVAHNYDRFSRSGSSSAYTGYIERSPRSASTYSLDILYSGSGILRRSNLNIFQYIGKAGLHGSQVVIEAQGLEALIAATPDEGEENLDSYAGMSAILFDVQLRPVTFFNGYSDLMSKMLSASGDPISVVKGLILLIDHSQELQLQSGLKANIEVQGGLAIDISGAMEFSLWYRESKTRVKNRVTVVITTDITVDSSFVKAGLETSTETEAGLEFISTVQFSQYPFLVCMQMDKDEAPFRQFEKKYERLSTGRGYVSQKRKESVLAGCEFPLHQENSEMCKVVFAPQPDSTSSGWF
In words: In vitro inhibition of human Microsomal Triglyceride Transfer Protein, (triglyceride transfer assay).

Test [2] in a line: PlasmaTC lowering was determined in standard-diet-fed cynomolgus monkeys after 16h of postdosing of at 1.25 mg/kg. Format: functional, Cercopithecidae. The method, boiled down:
(§1)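 Cynomolgus monkeys on standard diet received oral dosing once daily for 7 days. Plasma TC was measured 16 h postdosing. Values are percent lowering at a stated dose (mg/kg), or ED50, the dose producing 50% TC lowering.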

For test [3], the target named is T1, Microsomal triglyceride transfer protein large subunit. In words: (§2) In vitro inhibition of human microsomal triglyceride transfer protein in HepG2 cells using apoB secretion assay. Format: cell-based.
Test [4] in a line: PlasmaTC lowering was determined in standard-diet-fed cynomolgus monkeys after 16h of postdosing of at 5 mg/kg. Type of test: functional, Cercopithecidae. In outline: as §1
Test [5] can be described thus: Dose required for 50% lowering of plasma TC in standard-diet-fed golden Syrian hamsters 16h postdosing. Type of test: functional. The method, boiled down:
(§3)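 Golden Syrian hamsters on standard diet were dosed orally once daily for 3 days. Plasma total cholesterol was measured 16 h after dosing. Values are percent TC lowering at a given dose (mg/kg), or ED50, the dose giving 50% plasma TC lowering.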

The subject of test [6] is Mesocricetus auratus. Briefly: TC lowering at 8 mg/kg was measured as % lowering of plasma TC in standard-diet-fed golden Syrian hamsters 16h postdosing.
Test [7] is described as follows: TC lowering at dose was measured as % lowering of plasma TC in standard-diet-fed cynomolgus monkeys 16h postdosing. Format: functional, Cercopithecidae. The method, boiled down: as §1
A short description of test [8]: PlasmaTC lowering was determined in standard-diet-fed cynomolgus monkeys after 16h of postdosing of at 2.5 mg/kg. Format: functional, Cercopithecidae. The method, boiled down:
as §1

Test [9] addresses T1, Microsomal triglyceride transfer protein large subunit. In words: In vitro inhibition of human Microsomal Triglyceride Transfer Protein (triglyceride transfer assay).
Test [10] is described as follows: ED50 represents dose required for 50% lowering of plasma TC in standard-diet-fed golden Syrian hamsters 16h postdosing. The conditions noted are these: Mesocricetus auratus.
Test [11] concerns Mesocricetus auratus. In words: 50% lowering of plasma TC in standard-diet-fed golden Syrian hamsters 16h postdosing. 15 mg/kg required for.
The subject of test [12] is Mesocricetus auratus. Briefly: PlasmaTC lowering was determined in standard-diet-fed after 16h of postdosing of at 15 mg/kg in golden Syrian hamsters.
A short description of test [13]: PlasmaTC lowering was determined in standard-diet-fed cynomolgus monkeys after 16h of postdosing of at 1 mg/kg. Format: functional, Cercopithecidae. In outline: as §1
Test [14] can be described thus: Dose required for 50% lowering of plasma TC in standard-diet-fed cynomolgus monkeys 16h postdosing. Type of test: functional. The conditions noted are these: Cercopithecidae. In outline: as §1
A short description of test [15]: PlasmaTC lowering was determined in standard-diet-fed cynomolgus monkeys after 16h of postdosing of at 0.1 mg/kg. Format: functional, Cercopithecidae. The method, boiled down: as §1
The nature of test [16]: PlasmaTC lowering was determined in standard-diet-fed cynomolgus monkeys after 16h of postdosing of at 0.3 mg/kg. Type of test: functional, Cercopithecidae. The method, boiled down:
as §1

A short description of test [17]: PlasmaTC lowering was determined in standard-diet-fed cynomolgus monkeys after 16h of postdosing at 2.5 mg/kg. Type of test: functional, Cercopithecidae. In outline:
as §1

Test [18] deals with T1, Microsomal triglyceride transfer protein large subunit. Briefly: In vitro inhibition of human microsomal triglyceride transfer protein using triglyceride transfer assay.
Test [19] shares this target. The test is described as §2. Type of test: functional, cell-based.
Test [20] can be described thus: Dose required for 50% lowering of plasma TC in standard-diet-fed golden Syrian hamsters 16h postdosing. Format: functional. The method, boiled down: as §3
The nature of test [21]: PlasmaTC lowering was determined in standard-diet-fed cynomolgus monkeys after 16h of postdosing at 5 mg/kg. Type of test: functional, Cercopithecidae. In outline:
as §1

The nature of test [22]: Dose required for 50% lowering of plasma TC in standard-diet-fed cynomolgus monkeys. Type of test: functional. The conditions noted are these: Cercopithecidae. In outline:
as §1

A short description of test [23]: PlasmaTC lowering was determined in standard-diet-fed cynomolgus monkeys after 16h of postdosing at 10 mg/kg. Format: functional, Cercopithecidae. The method, boiled down:
as §1

Test [24] is described as follows: PlasmaTC lowering was determined in standard-diet-fed cynomolgus monkeys after 16h of postdosing at 1.25 mg/kg. Format: functional, Cercopithecidae. The method, boiled down:
as §1

With `Cc1nc2c(NC(=O)c3ccccc3-c3ccc(C(F)(F)F)cc3)cccc2n1CCCCC1(C(=O)NCC(F)(F)F)c2ccccc2-c2ccccc21`, the 50% inhibitory concentration (IC50) in test [1] was 1 nM; in test [3], 0.15 nM. For the same compound, the TC lowering is reported as -51% in [2] and -80% in test [4]. For the same compound, the ED50 in test [5] is 2.5 mg/kg.

`CC(C)c1nc2c(NC(=O)c3ccccc3-c3ccc(C(F)(F)F)cc3)cccc2n1CCCCC1(C(=O)NCC(F)(F)F)c2ccccc2-c2ccccc21`: the IC50 in [1] turned out to be 4 nM; in test [3], 0.06 nM. Further, the TC lowering in the test on Mesocricetus auratus [6] is recorded as -60%; in [7] it was -39%.

As to `O=C(Nc1cccc2c1ncn2CCCCC1(C(=O)NCC(F)(F)F)c2ccccc2-c2ccccc21)c1ccccc1-c1ccc(C(F)(F)F)cc1`, the results for the TC lowering in [8] and in [4] were -19% and -52%, respectively. For the same compound, the IC50 worked out at 0.24 nM in test [3] and 5 nM in test [9]. In test [10], this compound showed an ED50 of 12 mg/kg.

For `CCCc1nc2c(NC(=O)c3ccccc3-c3ccc(C(F)(F)F)cc3)cccc2n1CCCCC1(C(=O)NCC(F)(F)F)c2ccccc2-c2ccccc21`, the 50% inhibitory concentration (IC50) in test [1] was 2 nM. Besides, the TC lowering in the test on Mesocricetus auratus [11] was -44%.

In test [1], `O=C(Nc1cccc2c1ncn2CCCC1(C(=O)NCC(F)(F)F)c2ccccc2-c2ccccc21)c1ccccc1-c1ccc(C(F)(F)F)cc1` returned a concentration for half-maximal inhibition (IC50) of 10 nM. For the same compound, the TC lowering with Mesocricetus auratus [12] is on record as -11%.

`Cc1ccc2c(nc(C)n2CCCCC2(C(=O)NCC(F)(F)F)c3ccccc3-c3ccccc32)c1NC(=O)c1ccccc1-c1ccc(C(F)(F)F)cc1`: the half-inhibitory concentration (IC50) in [1] is 1 nM; in [3], 0.03 nM. Besides, the TC lowering is -83% in test [2], -76% in test [13], -28% in test [15] and -43% in test [16]. Moreover, the ED50 in [14] came out at 0.38 mg/kg; in [5], 0.28 mg/kg.

Turning to `Cc1ccc2c(ncn2CCCCC2(C(=O)NCC(F)(F)F)c3ccccc3-c3ccccc32)c1NC(=O)c1ccccc1-c1ccc(C(F)(F)F)cc1`, the IC50 in [1] is 1 nM; in test [3], 0.02 nM. The TC lowering in [8] is recorded as -68%. The compound also registered an ED50 in [5] of 3.8 mg/kg.

For the compound `O=C(NC1CCN(CCCCC2(C(=O)NCC(F)(F)F)c3ccccc3-c3ccccc32)CC1)c1ccccc1-c1ccc(C(F)(F)F)cc1` [LOMITAPIDE], the TC lowering in test [17] is on record as -65%; in test [21] it was -74%; in [23], -88%; in test [24], -35%. Moreover, the IC50 in test [18] was 8 nM; in test [19] it was 0.8 nM. The ED50 worked out at 2.3 mg/kg in test [20] and 2 mg/kg in test [22].

As a reminder, the IC50 is the point on the concentration scale where inhibition reaches its midpoint. The low end stands for greater potency, the high end for weaker potency.
